Legend:
[1] = biological target: T1, Fatty-acid amide hydrolase 1 (Homo sapiens, UniProt O00519); test: Inhibition of human recombinant FAAH expressed COS7 cells; type: cell-based, COS-7
T1 sequence (O00519 whole entry): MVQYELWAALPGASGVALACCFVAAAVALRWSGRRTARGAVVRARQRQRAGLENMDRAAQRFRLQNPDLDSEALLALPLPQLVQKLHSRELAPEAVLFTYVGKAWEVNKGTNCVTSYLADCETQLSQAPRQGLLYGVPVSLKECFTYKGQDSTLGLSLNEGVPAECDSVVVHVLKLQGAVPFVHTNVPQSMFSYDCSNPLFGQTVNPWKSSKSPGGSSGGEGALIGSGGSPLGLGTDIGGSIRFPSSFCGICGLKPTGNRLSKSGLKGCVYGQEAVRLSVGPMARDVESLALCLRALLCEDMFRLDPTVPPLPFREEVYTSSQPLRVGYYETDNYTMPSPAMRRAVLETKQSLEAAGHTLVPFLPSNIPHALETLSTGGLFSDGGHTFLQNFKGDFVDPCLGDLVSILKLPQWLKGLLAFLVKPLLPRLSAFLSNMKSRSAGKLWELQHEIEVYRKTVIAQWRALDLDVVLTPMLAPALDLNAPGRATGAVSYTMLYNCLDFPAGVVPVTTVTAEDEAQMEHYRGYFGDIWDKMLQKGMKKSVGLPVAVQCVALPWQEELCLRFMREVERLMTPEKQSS
Procedure, shortened: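 Enzyme source was solubilized membrane lysate of COS-7 cells transiently transfected with full-length human FAAH cDNA. Substrate 10 µM 14C-oleamide in pH 9.0 Tris/EDTA/glycerol/Triton X-100/Hepes buffer at room temperature, with three inhibitor concentrations. Reactions quenched in 0.1 N HCl at three time points, then EtOAc extraction and TLC of oleamide versus oleic acid. Ki from Dixon plot.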

[2] = biological target: T2, Fatty-acid amide hydrolase 1 (Rattus norvegicus, UniProt P97612); test: Inhibition of rat recombinant FAAH expressed in Escherichia coli
T2 sequence (P97612 whole entry): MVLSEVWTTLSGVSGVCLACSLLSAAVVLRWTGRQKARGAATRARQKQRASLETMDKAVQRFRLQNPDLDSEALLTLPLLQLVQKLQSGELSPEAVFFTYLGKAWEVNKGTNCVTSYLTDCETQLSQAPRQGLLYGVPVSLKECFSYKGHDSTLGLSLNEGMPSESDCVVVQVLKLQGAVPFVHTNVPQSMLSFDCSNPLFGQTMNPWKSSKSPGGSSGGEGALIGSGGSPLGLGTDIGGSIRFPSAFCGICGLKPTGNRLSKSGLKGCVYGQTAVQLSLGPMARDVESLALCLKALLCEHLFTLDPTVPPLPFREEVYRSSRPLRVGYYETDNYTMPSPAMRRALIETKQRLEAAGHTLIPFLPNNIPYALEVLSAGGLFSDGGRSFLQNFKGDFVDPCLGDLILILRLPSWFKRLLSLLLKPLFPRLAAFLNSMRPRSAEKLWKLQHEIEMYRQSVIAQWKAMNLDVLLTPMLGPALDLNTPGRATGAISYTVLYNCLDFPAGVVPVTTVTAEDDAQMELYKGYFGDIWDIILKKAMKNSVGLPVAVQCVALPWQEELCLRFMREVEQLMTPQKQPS

[3] = Selectivity for rat recombinant FAAH over KIAA1363
[4] = biological target: T3, Neutral cholesterol ester hydrolase 1 (Homo sapiens, UniProt Q6PIU2); test: Inhibition of KIAA1363
T3 sequence (Q6PIU2 whole entry): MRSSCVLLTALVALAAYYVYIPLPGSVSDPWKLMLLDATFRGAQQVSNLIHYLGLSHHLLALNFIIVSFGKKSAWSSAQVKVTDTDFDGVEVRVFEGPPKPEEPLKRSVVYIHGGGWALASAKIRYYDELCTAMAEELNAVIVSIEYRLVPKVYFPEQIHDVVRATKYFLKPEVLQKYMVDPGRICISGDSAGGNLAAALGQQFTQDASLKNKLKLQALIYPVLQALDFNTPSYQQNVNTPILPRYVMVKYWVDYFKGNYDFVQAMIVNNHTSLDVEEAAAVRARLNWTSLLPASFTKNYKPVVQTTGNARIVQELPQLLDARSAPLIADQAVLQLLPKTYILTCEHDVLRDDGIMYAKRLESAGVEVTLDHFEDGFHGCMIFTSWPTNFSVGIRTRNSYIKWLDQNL

[5] = Selectivity for TGH over rat recombinant FAAH
[6] = Selectivity for rat recombinant FAAH over TGH
Liver carboxylesterase 1 = biological target: T4, Liver carboxylesterase 1 (Homo sapiens, UniProt P23141)
T4 sequence (P23141 whole entry): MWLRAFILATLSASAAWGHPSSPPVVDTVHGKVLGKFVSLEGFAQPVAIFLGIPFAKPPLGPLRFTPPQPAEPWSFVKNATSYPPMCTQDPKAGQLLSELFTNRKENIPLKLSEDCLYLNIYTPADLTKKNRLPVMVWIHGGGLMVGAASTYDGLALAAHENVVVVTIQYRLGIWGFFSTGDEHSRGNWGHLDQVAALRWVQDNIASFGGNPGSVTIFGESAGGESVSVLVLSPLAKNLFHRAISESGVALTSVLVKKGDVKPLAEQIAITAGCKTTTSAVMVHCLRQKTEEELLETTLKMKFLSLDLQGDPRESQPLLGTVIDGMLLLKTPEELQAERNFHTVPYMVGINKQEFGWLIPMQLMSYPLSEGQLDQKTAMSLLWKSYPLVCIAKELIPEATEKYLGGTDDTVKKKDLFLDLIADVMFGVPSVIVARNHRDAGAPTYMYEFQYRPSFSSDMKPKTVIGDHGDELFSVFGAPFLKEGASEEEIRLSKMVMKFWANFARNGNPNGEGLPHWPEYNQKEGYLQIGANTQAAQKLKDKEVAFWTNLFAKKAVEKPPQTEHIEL

[7] = biological target: T1, Fatty-acid amide hydrolase 1

Compound | Ki [1] [nM] | Ki [2] [nM] | Ratio IC50 [3] | IC50 [4] [nM] | Selectivity ratio [5] | Ratio IC50 [6] | IC50 [2] [nM] | IC50 (Liver carboxylesterase 1) [nM] | Selectivity ratio [3] | Ki [7] [nM]
O=C(CCc1ccc(Oc2ccccc2)cc1)c1ncc(C(F)(F)F)o1 | 1 | 2 | – | – | – | – | – | – | – | –
N#Cc1cnc(C(=O)CCc2ccc(COc3ccccc3)cc2)o1 | 0.51 | 0.5 | 9500 | 19000 | – | 50 | 2 | 100 | > 1000 | –
N#Cc1cnc(C(=O)CCc2ccc(Oc3ccccc3)cc2)o1 | 0.85 | 0.8 | 4000 | 20000 | – | 3 | 5 | 16 | > 1000 | –
O=C(CCc1ccc(COc2ccccc2)cc1)c1ncco1 | – | 25 | > 370 | > 100000 | 1 | 1 | 270 | 270 | – | –
O=C(CCc1ccc(COc2ccccc2)cc1)c1ncc(C(F)(F)F)o1 | 0.67 | 0.8 | – | – | – | – | – | – | – | –
CCCCCCCC/C=C\CCCCCCCC(=O)c1ncco1 | – | – | – | – | – | – | – | – | – | 100

The remaining lines, values ahead:

Ki [1] [nM] | Ki [2] [nM] | Ratio IC50 [3] | IC50 [4] [nM] | Selectivity ratio [5] | Ratio IC50 [6] | IC50 [2] [nM] | IC50 (Liver carboxylesterase 1) [nM] | Selectivity ratio [3] | Ki [7] [nM] | Compound
– | 77 | > 200 | > 100000 | 1 | 0.06 | 500 | 30 | – | – | O=C(CCc1ccc(Oc2ccccc2)cc1)c1ncco1
– | 16 | > 550 | > 100000 | 1 | 0.025 | 180 | 4.5 | – | – | O=C(CCc1ccc(-c2ccccc2)cc1)c1ncco1

— ChEMBL document CHEMBL1142267, “Optimization of alpha-ketooxazole inhibitors of fatty acid amide hydrolase” (J Med Chem, 2008)
